Measured values as given in the EternaBench riboswitch data.

System: MS2 coat protein
Test: apparent Kd, MS2 coat protein; higher = weaker binding; RNA-MaP array; FMN 200 µM where present
Summary of the method: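 In 100 mM Tris-HCl pH 7.5, 80 mM KCl, 4 mM MgCl2, BSA, DTT, yeast tRNA and Tween-20, SNAP-549-labelled MS2 coat protein was titrated from 0.7 or 1.5 nM, doubling to 3 µM, over designs transcribed by stalled E. coli RNA polymerase on Illumina sequencing-chip clusters. This was done first without ligand, then with ligand held constant. After green signal was normalised to red-channel RNA signal and control-cluster median Fmax, the apparent Kd was taken as the median of filtered per-cluster binding-curve fits.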

[1] = designed as: OFF switch for flavin mononucleotide, no ligand
[2] = ligand present: flavin mononucleotide, designed as: OFF switch for flavin mononucleotide
[3] = designed as: ON switch for flavin mononucleotide, no ligand
[4] = ligand present: flavin mononucleotide, designed as: ON switch for flavin mononucleotide

Sequence	apparent Kd [1] [nM]	apparent Kd [2] [nM]	apparent Kd [3] [nM]	apparent Kd [4] [nM]
UGUCGGAGCAGAGGAUAUUACAUGAGGAUCACCCAUGUAUGAACCAAUAGCUGGAAACAGCAAUGUAAGAAGGCUUCUCCGACA	7.13	45.9		
AAAAAACAUGAGGAUCACCCAUGUAAGGAUAUGCGAAAAAAAAAAAAAAAAAAAAAAAGCAGAAGGUACAAAAA	99.1	94.9		
AAGUAGAUCCGAGGAUAUACAUUGCGGAAACGCAACAUGAGGAUCACCCAUGUAGAAGGCGGAUCUACAGGUACUAAAGUACCA	10	17		
GCAGUACGCCUGGCAAUUUGCAAGCAGGAUAUCAGGCACCGUGGGACAUGAGGAUCACCCAUGUCUGAGAAGGGCUGGAGUUGC	10.7	23.1		
GAGAUGUGAGGAUAUCUAGACCGCGGCAGAGCUGCGGUCCGAGAGAAGGCACAUGAGGAUCACCCAUGUGAUGA	57	207		
AGGAGAAAUGUAGGAUAUGGGCGGGUAUAUGGGCAAAGCGCAUAUACCCGCCCAGAAGGACAUGAGGAUCACCCAUGUUUCCCU	12.2	13.3		
AUUCAGCGGAACUUGACAUCCCUACAUGAGGAUCACCCAUGUCAGGAUAUAUGCUCUCGAGCUGCAUAGAAGGGACAUAGUGGG	48.2	67		
UGAUACAUGAGGGUCUCCCAUGACAUGAGGAUCACCCAUGUGCAGGAUAUACGUGUGAUGAUAUAGUAGAAGGGCAGUCUAUGU	449	537		
GCUUCGGCUGUGAGGAUAUGGCUUCGGAAAUGAAGUUAGAAGGCACAUGAGGAUCACCCAUGUAAGGUUGAAGU	21.7	17.8		
GUCAGCUCGUGAGGAUAUACAACACUGCUUCGGCAGUGUAUUAAGAUCACAUGAGGAUCACCCAUGUAGAAGGCAAGAGCUGAU	13.2	227		
UAUAUGUCAGGAUAUCGAUUGGAAUGGAAUUUAGUUUUGGUCGAGAAGGGACAUGAGGAUCACCCAUGUUUUUC	38.7	215		
GGUUUGCGGCAGGAUAUCCAUCCGCGGUAUGGUGGAGAAGGGCUGACAUGAGGAUCACCCAUGUGCGUCCUGGG	26.6	38.4		
CGAGACCUCACAGGAUAUGCUGGACUUUGUCCAGCAGAAGGGUGAAAACAUGAGGAUCACCCAUGUAUGGUCUCCAAAUUUAAU			176	13.9
GGAGCUCCUGACAUGAGGAUCACCCAUGUUCACUUAUUAAAUCAGGAUAUCGUCGCGAAACGCGACGAGAAGGGAUAUGCUCCU			7.55	7.05
ACAUUGUAUGUGAGGAUAUCGAUGGGAUGGGUUGUCGAGAAGGCACAUGAGGAUCACCCAUGUGGGAAACAGCA	39.5	170		
CCAUCGAGUGUGAGGAUAUGCUGGUCCUUGGAUCAGCAGAAGGCACAUGAGGAUCACCCAUGUGGAGACGGUGG	60.1	286		
UGAUACAUGAGGAUCUCCCAUGACAUGAGGAUCACCCAUGUGCAGGAUAUACGUGUUAUAAUAUAGUAGAAGGGCAGUCUAUGU	133	199		
UAAUCGUUGCAGAAGGUUAUUAUUUUAUCGUGUCUCUUAACAUGAGGAUCACCCAUGUUUUUGAUGAAGGAUAUGCAACGGUAG	7.54	7.09		

Sequence	apparent Kd [1] [nM]	apparent Kd [2] [nM]	apparent Kd [3] [nM]	apparent Kd [4] [nM]
AGAAAUUAGUGAGGAUAUGCAUAAUGUGUAGCUGCAGAAGGCACGGACCACAAGACAUGAGGAUCACCCAUGUGGUAUAUAGAU	25.9	29.3		
AAAUUUAACGAAGGAUAUGGUUACAUGAGGAUCACCCAUGUAAUGGUUGUGAUAUUGAUUAAGUUCCAGAAGGUCGUAUACAUA	97.8	279		
UUGGGUCGGGAGGAUAUUCGGGCUCAUGGGCUUGGAGAAGGCUCGACAUGAGGAUCACCCAUGUAAGUGUACUU	153	542		
AGCGUAUGAACAUGAGGAUCACCCAUGUAAACGGAAACGAAUGAGGAUAUCGAUAGCAAAGCUAUCGAGAAGGCAUGGGACGCU			159	36.4
UACUCAUGUGAGAAGGGACGUAUCUCCAUGAGGGUAGGGCUAUUAGAGAAGUCAGGAUAUCACAUGAGGAUCACCCAUGUGACG	6.92	7.02		
UUUGUACAUGAGGAUCACCCAUGUGAGGAUAUGCUUUAUUAUUAUUAUUAUUAUUAUUGCAGAAGGCACGUUGU	69.7	98.2		
CCUUUGAAGAUCCAAAAUUUCAACAUGAGGAUCACCCAUGUGCAGGAUAUCGUGCCAGUGAUGUACGAGAAGGGCAGACUCUGC	176	177		
CUUAAACAUGAGGAUCACCCAUGUCAGGAUAUGAUACUAUGUACUUCGGUACAUAGUAUCAGAAGGGAUAUAAA	34.2	33.5		
UAACAUGUCCGAGGAUAUCUGGAAACAUUUUCAAGAGAAGGCGGACAUGAGGAUCACCCAUGUCUCUCCUCAUCAAAUCCAAGU	8.9	42.3		
UUGUUACGAUUAGGAUAUUAUAGAUUGAAUAGUAUGAUUUACAUGAGGAUCACCCAUGUUACAUUUAAGAAGGAAUCGAAUUAU	21.1	16.9		
ACAUGAGGAUCACCCAUGUUAUCCGGGACUUCAAUUGUUUCUAGAAGGCUGUCUGCUUGUUAGUCAGAGGAUAUAGAAUCAAAU	11.4	11		
CCAGCGUAUGUGAGGAUAUGCUGGUCCUUGGAUCAGCAGAAGGCACAUGAGGAUCACCCAUGUAGAGACGUUGG	27	29.8		
UUGAUGUCAUCAGGAUAUAGUAUUUAAGACAUAUCUUCUUUCAAACAUGAGGAUCACCCAUGUCGCUAGAAGGGAUGAUUGAUU	17.3	15.3		
GUCUUCCUAGGAUAUACAUGAGGAUCACCCAUGUACAGUUUCGUCUAGGGAUACUCGCGUAGAAGGAGGUGGAU	20.8	26.5		
CAGCUGAAUGUGAGGAUAUGUCUAGCCUCGGCUAGACAGAAGGCACAUGAGGAUCACCCAUGUCUCAACAGCUG	38.8	675		
AGUUAAUAUCGAGGAUAUGUCUAGACACAUGAGGAUCACCCAUGUAUGUGUAUAGAAGGCGAUAUUAACAGCAUGUUACAUGCG			39	16.1
GCCUUAUCCGUCAGGAUAUACAUUUUUUUUUUGUUGUAGAAGGGACAUGAGGAUCACCCAUGUACAUUACAUUG	25.8	28.9		
GGGUACAUCGGAGGAUAUCAUGUAAAUACAUGAGGAUCACCCAUGUCGAUGGAGACAACGGAGAUUGAGAAGGCCGAUGUACCG			952	108
